The source of these data is ChEMBL document CHEMBL1158473, “Aromatic 2-(thio)ureidocarboxylic acids as a new family of modulators of multidrug resistance-associated protein 1: synthesis, biological evaluation, and structure-activity relationships” (J Med Chem, 2009).

Broadly, the IC50 is the concentration that inhibits the measured activity by half. For orientation: inhibition means the percentage by which the read-out fell short of the control.

Activity calls are given as the source filed them. No cut-off for these calls is given here.

For series [1], the target named is T1, Multidrug resistance-associated protein 1 (Homo sapiens, UniProt P33527). Put plainly: Inhibition of MRP1-mediated calcein AM transport expressed in multidrug resistant human 2008 cells assessed as calcein AM accumulation at 100 uM by fluorescence assay in presence of p-gp and BCRP inhibitor XR9577. It counts as cell-based. The settings on record: human, 2008, 100 µM.

The target in series [2] is T1, Multidrug resistance-associated protein 1. Nature of the series: Inhibition of MRP1 expressed in multidrug resistant human 2008 cells assessed as calcein AM accumulation by fluorescence assay in presence of p-gp and BCRP inhibitor XR9577. It counts as cell-based. In short, it runs like this:
(§1)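 Transfected 2008 MRP1 cells run beside 2008 WT cells, 21000 cells per well in Krebs-HEPES buffer. Cobalt sulfate was added to quench extracellular calcein, plus XR9577 to block P-gp. After 30 min preincubation with compound, calcein AM (final 0.5 μM) was added and fluorescence followed 30 min. Slopes were normalized and fitted by a four-parameter logistic; indomethacin (0.316–178 μM) was included.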

The target is the same in series [3]. Nature of the series: Inhibition of MRP1. In short, it runs like this: as §1
Series [4] has as its target T2, BCRP (ABCG2) (Homo sapiens, UniProt Q9UNQ0).
T2 sequence (Q9UNQ0 whole entry): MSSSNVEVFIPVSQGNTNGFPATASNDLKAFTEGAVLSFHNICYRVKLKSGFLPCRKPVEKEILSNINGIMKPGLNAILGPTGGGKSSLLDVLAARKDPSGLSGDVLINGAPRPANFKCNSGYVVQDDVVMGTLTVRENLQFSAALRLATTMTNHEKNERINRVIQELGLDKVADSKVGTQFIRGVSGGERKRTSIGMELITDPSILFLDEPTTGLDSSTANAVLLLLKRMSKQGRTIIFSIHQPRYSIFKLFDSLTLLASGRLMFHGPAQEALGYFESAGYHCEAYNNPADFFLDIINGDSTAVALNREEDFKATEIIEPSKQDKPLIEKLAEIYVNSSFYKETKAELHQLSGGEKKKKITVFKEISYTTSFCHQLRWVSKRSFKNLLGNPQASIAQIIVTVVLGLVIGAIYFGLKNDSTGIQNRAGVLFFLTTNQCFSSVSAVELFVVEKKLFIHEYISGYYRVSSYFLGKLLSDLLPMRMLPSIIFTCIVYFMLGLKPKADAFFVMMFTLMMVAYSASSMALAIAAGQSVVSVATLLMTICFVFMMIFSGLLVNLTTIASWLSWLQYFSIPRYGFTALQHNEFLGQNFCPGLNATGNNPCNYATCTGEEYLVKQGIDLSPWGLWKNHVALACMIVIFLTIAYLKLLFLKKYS
Nature of the series: Inhibition of BCRP expressed in human MCF7 MX cells at 31.6 uM by Hoechst 33342 staining relative to 10 uM XR9577. The settings on record: MCF7 MX cells expressing BCRP, probe Hoechst 33342. In kind it is cell-based. Summed up:
(§2)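 MCF-7 MX cells, with parental MCF-7 alongside, in RPMI 1640 plus 10% FCS. Cells washed in Krebs-HEPES, about 20000 per well, preincubated with compound 30 min at 37 °C, 5% CO2. Hoechst 33342 added and fluorescence (ex 355/em 460 nm) read every 120 s up to 2400 s at 37 °C. Background-subtracted slopes were fitted; XR9577 10 μM served as positive control.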

The subject of series [5] is 2008. Nature of the series: Cytotoxicity against human 2008 cells after 72 hrs by MTT assay. The conditions noted are these: Homo sapiens, 2008, 72 h. In general terms: Tetrazolium dyes change colour on reduction, which living cells bring about.
The test system of series [6] is 2008. Put plainly: Potentiation of vinblastine-induced cytotoxic activity against MRP1-expressing human 2008 cells at 31.6 uM after 72 hrs by MTT assay. In kind it is functional, cell-based. Summed up:
(§3)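 2008 MRP1 cells given a fixed 31.6 μM modulator together with vinblastine or daunorubicin at 0.1 nM–100 μM. Cytostatic alone was tested on 2008 MRP1 and WT cells as control; indomethacin 31.6 μM served as positive control. After 72 h, viability was read by MTT.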

Series [7] deals with 2008. Put plainly: Potentiation of daunorubicin-induced cytotoxic activity against MRP1-expressing human 2008 cells at 31.6 uM after 72 hrs by MTT assay. It counts as functional, cell-based. Summed up: as §3
Series [8] deals with T3, Broad substrate specificity ATP-binding cassette transporter ABCG2 (Homo sapiens, UniProt Q9UNQ0).
T3 sequence (Q9UNQ0 whole entry): T2 sequence (Q9UNQ0 whole entry)
Put plainly: Inhibition of BCRP expressed in MCF7 MX cells by Hoechst 33342 staining. It counts as cell-based. In short, it runs like this: as §2

Series [9] relates to 2008. Put plainly: Cytotoxicity against human 2008 cells after 24 hrs by MTT assay. The settings on record: Homo sapiens, 2008, 24 h. It counts as cell-based.
In series [10] the test system is A2780 ADR. Put plainly: Inhibition of P-gp expressed in human A2780/ADR cells assessed as calcein AM accumulation a 100 uM by fluorescence assay. It counts as cell-based. Summed up: (§4)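 P-gp-overexpressing A2780/ADR cells, with wild-type A2780 alongside. Calcein AM accumulation run as in the MRP1 assay (30 min preincubation, final 0.5 μM calcein AM, 30 min reading) but without cobalt or XR9577. XR9577 10 μM served as positive control.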

In series [11] the test system is A2780 ADR. Nature of the series: Inhibition of P-gp expressed in human A2780/ADR cells assessed as calcein AM accumulation a 31.6 uM by fluorescence assay. In kind it is cell-based. In short, it runs like this: as §4

T1 sequence (P33527 whole entry): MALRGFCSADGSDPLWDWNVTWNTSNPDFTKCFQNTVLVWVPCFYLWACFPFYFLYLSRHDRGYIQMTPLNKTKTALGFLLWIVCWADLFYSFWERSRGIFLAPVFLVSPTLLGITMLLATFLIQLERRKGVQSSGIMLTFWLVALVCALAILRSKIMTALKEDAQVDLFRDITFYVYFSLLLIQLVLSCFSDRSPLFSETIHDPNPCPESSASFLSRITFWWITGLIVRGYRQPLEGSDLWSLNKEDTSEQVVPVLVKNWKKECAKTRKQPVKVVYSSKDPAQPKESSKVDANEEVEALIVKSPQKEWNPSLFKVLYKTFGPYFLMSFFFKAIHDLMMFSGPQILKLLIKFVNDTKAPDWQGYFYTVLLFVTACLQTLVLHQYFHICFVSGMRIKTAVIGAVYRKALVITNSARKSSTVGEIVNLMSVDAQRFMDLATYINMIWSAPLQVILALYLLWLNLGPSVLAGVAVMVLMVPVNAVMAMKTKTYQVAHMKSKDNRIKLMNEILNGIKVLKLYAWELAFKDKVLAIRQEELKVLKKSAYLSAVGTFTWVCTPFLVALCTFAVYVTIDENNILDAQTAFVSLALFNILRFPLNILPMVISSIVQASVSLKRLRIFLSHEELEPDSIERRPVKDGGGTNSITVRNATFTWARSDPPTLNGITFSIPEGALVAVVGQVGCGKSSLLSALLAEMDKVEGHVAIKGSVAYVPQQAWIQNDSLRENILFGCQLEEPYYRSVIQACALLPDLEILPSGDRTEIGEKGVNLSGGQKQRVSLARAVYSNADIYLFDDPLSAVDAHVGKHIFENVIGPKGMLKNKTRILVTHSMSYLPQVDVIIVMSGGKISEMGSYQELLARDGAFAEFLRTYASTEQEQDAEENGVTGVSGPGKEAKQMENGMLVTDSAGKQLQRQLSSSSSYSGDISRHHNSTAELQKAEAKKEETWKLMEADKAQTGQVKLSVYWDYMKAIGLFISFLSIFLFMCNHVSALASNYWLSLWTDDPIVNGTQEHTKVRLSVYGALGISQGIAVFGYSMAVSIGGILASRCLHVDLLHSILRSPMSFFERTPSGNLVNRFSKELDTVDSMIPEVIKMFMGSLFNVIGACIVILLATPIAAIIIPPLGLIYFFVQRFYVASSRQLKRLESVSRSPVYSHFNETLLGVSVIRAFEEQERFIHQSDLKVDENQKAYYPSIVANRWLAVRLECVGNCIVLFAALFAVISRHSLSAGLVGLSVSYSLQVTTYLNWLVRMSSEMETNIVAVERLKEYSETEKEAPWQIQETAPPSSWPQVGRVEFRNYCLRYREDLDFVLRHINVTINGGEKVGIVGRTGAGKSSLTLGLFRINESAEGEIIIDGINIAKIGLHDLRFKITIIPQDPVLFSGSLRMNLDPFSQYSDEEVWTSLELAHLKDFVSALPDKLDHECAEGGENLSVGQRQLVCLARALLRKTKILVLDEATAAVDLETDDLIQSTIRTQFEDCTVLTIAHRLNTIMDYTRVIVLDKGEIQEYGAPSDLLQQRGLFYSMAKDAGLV

As to `Cc1ccc(NC(=O)N(C)c2ccccc2)c(C(=O)O)c1`, in [1], the “inhibition (INH)” value is given as “Not Active”.

Regarding `O=C(O)c1ccccc1NC(=S)N1CCNCC1`, the IC50 in series [2] is 20.7 µM.

On to `O=C(O)c1cc(-c2ccccc2)sc1NC(=S)N1CCOCC1`, for which the IC50 in series [2] was 27.5 µM.

In [3], `COc1cc(C2Oc3cc(-c4oc5cc(O)cc(O)c5c(=O)c4O)ccc3OC2CO)ccc1O` (stereo not given) [DEHYDROSILYLBIN] gave an IC50 of 1.1 µM.

With `CCN(CC)C(=S)Nc1sc2c(c1C(=O)O)CCC2`, the IC50 was 2.56 µM in series [2] and greater than 100 µM in series [5]. The same molecule showed an inhibition at 31.6 µM in series [4] of 25%.

`O=C(O)c1ccccc1NC(=O)N1CCOCC1`: the “inhibition (INH)” value in series [1] is recorded as “Not Active”.

For the molecule `CCN(CC)C(=S)Nc1sc(C(N)=O)c(C)c1C(=O)O`, the IC50 in series [2] was greater than 100 µM.

For the molecule `Cc1cc(NC(=O)N2CCOCC2)c(C(=O)O)cc1C`, in series [2], the half-inhibitory concentration (IC50) is 43.4 µM.

For `CCN(CC)C(=O)Nc1ccccc1C(=O)O`, the IC50 in series [2] is 26.4 µM.

Turning to `COC(=O)CN(C)C(=O)Nc1ccccc1C(=O)O`, the “inhibition (INH)” value in series [1] is “Not Active”.

Regarding `O=C(O)c1ccccc1NC(=S)N1CCCC1`, in series [2], the IC50 is 18.3 µM.

In [5], `CCN(CC)C(=O)Nc1cc2ccccc2cc1C(=O)O` yielded a concentration for half-maximal inhibition (IC50) greater than 100 µM.

`CN(C(=S)Nc1sc2ccccc2c1C(=O)O)C1CCCCC1`: the concentration for half-maximal inhibition (IC50) is 1.23 µM in [2] and greater than 100 µM in series [5]. In [4], this molecule displayed an inhibition at 31.6 µM of 25%.

Take `CN1CCN(C(=S)Nc2sc3c(c2C(=O)O)CCCC3)CC1`: the “inhibition (INH)” value in series [1] is “Not Active”.

Regarding `CCN(CC)C(=S)Nc1sc2c(c1C(=O)O)CCCC2`, the IC50 is 2.71 µM in series [2] and greater than 100 µM in series [5]. The molecule further returned an inhibition at 31.6 µM in series [4] of 25%.

For `CCN(CC)C(=O)Nc1sc2c(c1C(=O)O)CCCC2`, 31.6 µM produced 25% inhibition in series [4]. In series [5], this molecule registered an IC50 greater than 100 µM.

In the case of `Cc1sc(NC(=S)N2CCOCC2)c(C(=O)O)c1C`, the IC50 in series [2] was 18.3 µM.

As to `O=C(O)c1c(-c2ccccc2)csc1NC(=S)N1CCOCC1`, the “inhibition (INH)” value in [1] is given as “Not Active”.

In the case of `CN(C(=S)Nc1sccc1C(=O)O)C1CCCCC1`, the figures for the IC50 in series [2], in series [8] and in series [5] were 4.51 µM, 10.2 µM and greater than 100 µM, respectively. Also, the outcome in series [6] and in [7] was inactive.

Turning to `CN(CCc1ccccc1)C(=S)Nc1ccccc1C(=O)O`, the half-maximal inhibitory concentration (IC50) in [2] was 24 µM.

For the molecule `O=C(O)c1c(NC(=S)N2CCOCC2)sc2ccccc12`, the “inhibition (INH)” value in [1] is reported as “Not Active”.

In [4], `CN(C(=S)Nc1ccccc1C(=O)O)C1CCCCC1` came in with an inhibition at 31.6 µM of less than 20%. Besides, in series [5], the IC50 is greater than 100 µM.

Take `CCN(CC)C(=S)Nc1sc2ccccc2c1C(=O)O`: the results for the half-inhibitory concentration (IC50) in series [2], in series [8] and in series [5] were 0.932 µM, 6.16 µM and greater than 100 µM, respectively. Further, the outcome in series [6] and in [7] was inactive.

For `CN(Cc1ccccc1)C(=S)Nc1ccccc1C(=O)O`, in [2], the half-maximal inhibitory concentration (IC50) is 29.1 µM.

For the molecule `CCN(CC)C(=S)Nc1scc(C(C)C)c1C(=O)O`, the IC50 in series [2] is 14.5 µM.

`Cc1sc(NC(=S)N(C)C2CCCCC2)c(C(=O)O)c1C`: the values for the half-inhibitory concentration (IC50) in [2] and in series [5] were 4.19 µM and greater than 100 µM, respectively. In addition, the inhibition at 31.6 µM in [4] stood at 25%.

`CCN(CC)C(=S)Nc1ccsc1C(=O)O`: the IC50 was 4.18 µM in series [2] and greater than 100 µM in [9]. The inhibition at 31.6 µM in [4] is 25%.

With `CCN(CC)C(=S)Nc1sccc1C(=O)O`, the half-inhibitory concentration (IC50) was 4.46 µM in [2] and greater than 100 µM in [5]. In series [4], the inhibition at 31.6 µM came out at 25%.

Regarding `Cc1ccc(NC(=O)N2CCOCC2)c(C(=O)O)c1`, the “inhibition (INH)” value in [1] is “Not Active”.

With `CCN(CC)C(=O)Nc1sc2c(c1C(=O)O)CCC2`, the inhibition at 31.6 µM in series [4] was 25%. The half-inhibitory concentration (IC50) in series [5] is greater than 100 µM.

Consider `Cc1ccc(NC(=O)N(C)CCc2ccccc2)c(C(=O)O)c1`, for which, in [1], the “inhibition (INH)” value is on record as “Not Active”.

Turning to `CN(CCc1ccccc1)C(=O)Nc1ccccc1C(=O)O`, the “inhibition (INH)” value in series [1] was “Not Active”.

`CCN(CC)C(=S)Nc1ccccc1C(=O)O`: the IC50 in [2] is 21.6 µM.

As to `CCN(CC)C(=S)Nc1sc(C)c(C)c1C(=O)O`, the 50% inhibitory concentration (IC50) in series [2] is 20.4 µM.

Consider `O=C(O)c1c(NC(=O)N2CCOCC2)sc2c1CCCC2`, for which the “inhibition (INH)” value in series [1] is on record as “Not Active”.

Turning to `Cc1ccc(NC(=O)N(C)Cc2ccccc2)c(C(=O)O)c1`, the “inhibition (INH)” value in series [1] is listed as “Not Active”.

As to `CN(C)C(=S)Nc1sc2c(c1C(=O)O)CCCC2`, the “inhibition (INH)” value in series [1] is listed as “Not Active”.

Regarding `CCN(CC)C(=S)Nc1sc2c(c1C(=O)O)C(C)CCC2` (racemic), the 50% inhibitory concentration (IC50) in series [2] is 4.06 µM; in [8], 9.1 µM; in [5], greater than 100 µM.

For `CN(C(=O)Nc1ccccc1C(=O)O)C1CCCCC1`, the inhibition at 31.6 µM in series [4] amounted to 25%. In series [5], this molecule gave an IC50 greater than 100 µM.

`CCN(CC)C(=S)Nc1sc2c(c1C(=O)O)CCCCC2`: the IC50 is 5.97 µM in series [2] and greater than 100 µM in series [5]. For the same molecule, the inhibition at 31.6 µM in series [4] worked out at 25%.

Turning to `CN(Cc1ccccc1)C(=O)Nc1ccccc1C(=O)O`, the half-maximal inhibitory concentration (IC50) in series [2] is 42.6 µM.

Turning to `O=C(O)c1ccccc1NC(=O)N1CCCC1`, the IC50 in series [2] is 43.1 µM.

On to `CCN(CC)C(=S)Nc1sc(-c2ccccc2)cc1C(=O)O`, for which the inhibition in [10] is 40%; in series [11], 20%. In addition, the IC50 in series [2] was 14.3 µM; in series [5], greater than 100 µM.

With `CN(C(=S)Nc1ccccc1C(=O)O)c1ccccc1`, the IC50 in series [2] was 198 µM.

Take `Cc1ccc(NC(=O)N(C)C2CCCCC2)c(C(=O)O)c1`: the IC50 in [2] is 22.8 µM.

On to `CN(C(=O)Nc1ccccc1C(=O)O)c1ccccc1`, for which the “inhibition (INH)” value in series [1] is “Not Active”.

Take `O=C(O)c1c(NC(=S)N2CCOCC2)sc2c1CCCC2`: the “inhibition (INH)” value in [1] is reported as “Not Active”.

For `CC(C)NC(=O)Nc1sc2c(c1C(=O)O)CCCC2`, the “inhibition (INH)” value in series [1] was “Not Active”.

On to `O=C(O)c1ccccc1NC(=S)N1CCOCC1`, for which the “inhibition (INH)” value in series [1] is “Not Active”.
